High-throughput results as filed in PubChem.
The list is not random: actives were taken first. Their share in the collection is about 3.2%.
14-3-3 Bad PPI: inhibitors of 14-3-3 zeta/Bad binding, primary screen, biochemical, TR-FRET, bovine 14-3-3 zeta; actives 0.71% (n = 220,000); TR-FRET 14-3-3zeta/Dy647-pBad peptide displacement, 1 h; AID 781, 2007; 14-3-3 protein zeta/delta (Bos taurus), P63103; inhibition, % at 21.7 µM;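 active = inhibition above about 70%, limit read from the data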;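 note: 0% = full 14-3-3 plus peptide FRET controls and 100% = background without 14-3-3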
Mcl1 Noxa PPI: Mcl-1/Noxa binding inhibitors, primary screen, biochemical, TR-FRET, 1536-well; TR-FRET Mcl-1/Noxa peptide binding, 2 h; inhibition, % at 21.7 µM; actives 1.5% (n = 220,000);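 active = compounds that cut the protein-peptide binding signal by more than 50% relative to plate controls in a single-dose test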;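 note: His-tagged Mcl-1 with rhodamine Noxa BH3 peptide and terbium anti-His antibody; 0% = Mcl-1 plus Noxa peptide wells and 100% = peptide-only wells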
Mcl-1 Bim block: inhibitors of Bim peptide binding to Mcl-1, primary screen, biochemical, bead-based flow cytometry, multiplex. Induced myeloid leukemia cell differentiation protein Mcl-1 (Homo sapiens), Q07820. Bim peptide-Mcl-1 binding. inhibition, % at 10 µM. actives 0.1% (n = 190,000). AID 1009, 2008; in the data active = inhibition above about 40%;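 note: 0% = no compound tracer wells and 100% = peptide blocker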
Mcl1-Bid inh: Mcl-1/Bid binding inhibitors, primary screen, biochemical, TR-FRET, 1536-well. Induced myeloid leukemia cell differentiation protein Mcl-1 (Homo sapiens), Q07820. TR-FRET Mcl-1/Bid-Dy647 peptide binding. inhibition, % at 21.7 µM. actives 0.97% (n = 220,000). AID 1021, 2008;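 active = compounds that cut the binding signal by more than half at the single screening dose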;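 note: His-tagged Mcl-1 with europium anti-His antibody binding Bid BH3 peptide; 0% = Mcl-1 plus peptide wells and 100% = peptide-only wells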
Biofilm kill mix: clotrimazole potentiators killing C. albicans biofilm, primary screen, 4-compound mixtures. C. albicans biofilm persisters + clotrimazole, fluorescence viability; primary screen in compound mixtures of four per well. inhibition, % at 7.6 µM. actives 0.02% (n = 120,000). AID 1242, 2008;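 active = inhibition above 30.3% in the primary screen of four-compound pools, then above 30% when the compound was retested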;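 note: compounds exposed to preformed 24 h biofilms for 48 h; 0% = untreated biofilm control and 100% = clotrimazole plus chlorhexidine kill blank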
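System: C. albicans CAF4-2 wild-type biofilms; Medium: RPMI/MOPS medium, pH 7.0; Reagent: Clotrimazole, 50 µg/mL; Times: biofilm formation 24 h, compound exposure 48 h, 37 °C; Detection: 2-h Alamar Blue fluorescence, 535/590 nm excitation/emission; Evaluation: percent inhibition of biofilm viability.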
Hck Nef HTS: inhibitors of Nef-activated human Hck kinase, primary screen, biochemical, Z-Lyte FRET, 384-well, Hck-YEEI | Recombinant Hck-YEEI plus Nef, Z-Lyte FRET kinase assay | inhibition, % at 20 µM | actives 0.68% (n = 220,000);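 active = Hck-Nef kinase inhibition above about 50%, limit read from the data; inactive = inhibition below that limit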;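 note: 0% = DMSO with Hck plus Nef and 100% = Hck alone without Nef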
Target sequence (P08631 whole entry, looked up): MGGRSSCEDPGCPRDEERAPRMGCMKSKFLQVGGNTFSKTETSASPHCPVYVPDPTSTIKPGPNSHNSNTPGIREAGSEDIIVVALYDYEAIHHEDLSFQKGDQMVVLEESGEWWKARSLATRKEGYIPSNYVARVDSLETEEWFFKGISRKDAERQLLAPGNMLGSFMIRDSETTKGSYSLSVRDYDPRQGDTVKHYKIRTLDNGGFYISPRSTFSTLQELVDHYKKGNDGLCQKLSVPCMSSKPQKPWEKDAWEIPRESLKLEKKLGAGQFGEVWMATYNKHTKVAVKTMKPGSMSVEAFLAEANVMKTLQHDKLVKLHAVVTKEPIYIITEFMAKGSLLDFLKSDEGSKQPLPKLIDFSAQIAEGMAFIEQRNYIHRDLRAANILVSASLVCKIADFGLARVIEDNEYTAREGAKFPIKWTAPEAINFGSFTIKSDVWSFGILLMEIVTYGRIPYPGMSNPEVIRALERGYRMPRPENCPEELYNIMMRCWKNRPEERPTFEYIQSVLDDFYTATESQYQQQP
Numbers without * were called inactive; x = not tested or not shown.

SMILES	14-3-3 Bad PPI	Mcl1 Noxa PPI	Mcl-1 Bim block	Mcl1-Bid inh	Biofilm kill mix	Hck Nef HTS
Cc1ccc(/C=N/Nc2ccnc3cc(Cl)ccc23)c(C)c1	68	56*	1	63*	8	8
CC(=O)c1c(N=CN(C)C)nc(C)nc1-c1ccccc1	-3	11	0	89*	x	2
Cc1ccccc1C(=O)N=c1c(C#N)cc2c(=O)n3cccc(C)c3nc2n1Cc1ccco1	7	3	-3	-16	x	13
O=C(Cc1cccs1)N/N=C/C=C\c1ccco1	-20	90*	-2	-17	4	3
Cc1cccc(Cl)c1NC(=O)N1CCCN(c2ncccc2[N+](=O)[O-])CC1	-11	21	x	-21	24	-9
CCN(CC)C(=O)C1CCCN(Cc2ccccc2C(F)(F)F)C1 (stereo not drawn)	71*	32	-7	35	x	-3
CCCC1C2C(=O)N(c3ccc(OC)cc3)C(=O)C2ON1c1ccccc1 (stereo not drawn)	90*	-9	0	-12	x	-2
CCOc1cc(C=C2C(=O)c3ccccc3C2=O)ccc1OCC(=O)Nc1ccc(C)cc1	29	43	-2	86*	16	46
CC(C(=O)NCC1CCCO1)c1ccc([N+](=O)[O-])cc1 (stereo not drawn)	-4	8	0	-32	-2	-3
CC(=O)Nc1ccc(C(=O)Nc2nc(-c3ccccn3)cs2)cc1	-6	70*	-2	-30	17	14
c1coc(-c2ccnc3nc(-n4cccc4)nn23)c1	-2	62*	-4	8	15	28
O=C(/C=C/Nc1cccc(F)c1)c1ccco1	9	-3	-2	87*	x	5
CC(C)(C)NCCOCCOc1ccccc1-c1ccccc1	39	4	-2	56*	28	1
O=C(c1ccco1)N1CCN(C(c2ccccc2)c2nnnn2Cc2cccs2)CC1 (stereo not drawn)	55	5	0	-22	x	0
Cc1ccc(C2C(/C=C3/SC(=S)NC3=O)=C(c3cccs3)Oc3ccccc32)cc1 (stereo not drawn)	1	90*	4	2	x	-1
O=C(Nc1ccc(Br)cc1)c1ccc(N2C(=O)C3CC=CCC3C2=O)cc1 (stereo not drawn)	0	59*	0	-33	7	4
CCCc1nc(SCC(=O)NNC(=O)c2ccc(OC)cc2)c2ccccc2n1	98*	2	-2	-18	11	24
Nc1c(C(=O)Nc2ccc(F)cc2)sc2nc(-c3ccco3)ccc12	2	98*	11	91*	x	-3
CC(=O)N1CCN(c2cc(N3CCc4ccccc4C3)c(F)cc2[N+](=O)[O-])CC1	0	25	-3	11	x	-2
CC(=O)Nc1ccc(S(=O)(=O)C(C#N)c2nc3ccccc3nc2NCCCO)cc1 (stereo not drawn)	-4	9	x	-7	24	165*
OCCNc1nc(Nc2ccccc2)nc2ccccc12	46	44	2	7	11	7
COc1ccc(CNC(=S)Nc2ccc(F)c(Cl)c2)cc1	-5	13	-3	-117	1	-2
Cc1ccc2nc(-c3ccc(SCC(=O)O)nc3)[nH]c2c1	14	31	1	-4	x	-1
COc1cc(/C=N/NC(=O)c2cccc(S(=O)(=O)N3CCCCC3)c2)cc(Br)c1O	-25	72*	0	-43	5	0
Cc1csc(CCc2nc(C)cs2)n1	2	-10	-5	100*	x	-1
